Columns and labels:
[1] = target: T1, MAO-A (amine oxidase [flavin-containing] A) (Rattus norvegicus, UniProt P21396); assay: Inhibition of Sprague-Dawley rat MAO-A using Kynuramine as substrate assessed as formation of 4-hydroxyquinoline at 10 uM preincubated for 5 mins prior to substrate addition measured for 5 mins by spectrophotometry; details: rat MAO-A enzyme preparation, probe kynuramine
T1 sequence (P21396 whole entry): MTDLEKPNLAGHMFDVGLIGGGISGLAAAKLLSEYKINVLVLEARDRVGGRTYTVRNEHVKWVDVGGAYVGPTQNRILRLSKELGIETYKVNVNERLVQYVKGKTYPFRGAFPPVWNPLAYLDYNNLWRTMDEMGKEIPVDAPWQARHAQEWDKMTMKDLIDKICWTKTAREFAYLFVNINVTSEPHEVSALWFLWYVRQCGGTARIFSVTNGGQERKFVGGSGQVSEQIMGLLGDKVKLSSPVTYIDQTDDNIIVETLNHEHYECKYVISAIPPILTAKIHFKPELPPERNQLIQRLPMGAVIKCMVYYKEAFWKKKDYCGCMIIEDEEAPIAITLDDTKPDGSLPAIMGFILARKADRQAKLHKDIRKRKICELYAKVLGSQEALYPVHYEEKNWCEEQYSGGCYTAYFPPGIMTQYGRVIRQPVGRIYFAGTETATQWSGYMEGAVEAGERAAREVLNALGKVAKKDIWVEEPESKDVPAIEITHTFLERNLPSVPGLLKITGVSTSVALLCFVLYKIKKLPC

[2] = target: T2, Amine oxidase [flavin-containing] B (Rattus norvegicus, UniProt P19643); assay: Inhibition of Sprague-Dawley rat MAO-B using Kynuramine as substrate assessed as formation of 4-hydroxyquinoline preincubated for 5 mins prior to substrate addition measured for 5 mins by spectrophotometry; details: read-out: pIC50 (converted)
T2 sequence (P19643 whole entry): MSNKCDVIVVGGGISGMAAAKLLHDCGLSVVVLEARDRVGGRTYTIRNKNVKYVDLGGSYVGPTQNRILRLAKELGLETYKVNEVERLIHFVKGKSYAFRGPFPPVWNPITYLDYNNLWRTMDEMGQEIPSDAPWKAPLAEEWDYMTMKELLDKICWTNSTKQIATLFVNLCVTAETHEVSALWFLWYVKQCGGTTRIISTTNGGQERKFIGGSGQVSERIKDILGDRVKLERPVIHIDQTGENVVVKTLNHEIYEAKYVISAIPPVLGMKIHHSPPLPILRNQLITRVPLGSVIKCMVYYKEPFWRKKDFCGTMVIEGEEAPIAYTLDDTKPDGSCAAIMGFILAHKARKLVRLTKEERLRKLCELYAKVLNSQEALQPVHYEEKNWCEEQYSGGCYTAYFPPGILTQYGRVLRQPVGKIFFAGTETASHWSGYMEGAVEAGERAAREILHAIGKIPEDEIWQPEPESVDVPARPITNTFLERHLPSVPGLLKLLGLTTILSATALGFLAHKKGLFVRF

[3] = target: T3, Amine oxidase [flavin-containing] A (Rattus norvegicus, UniProt P21396); assay: Inhibition of Sprague-Dawley rat MAO-A using Kynuramine as substrate assessed as formation of 4-hydroxyquinoline preincubated for 5 mins prior to substrate addition measured for 5 mins by spectrophotometry
T3 sequence (P21396 whole entry): T1 sequence (P21396 whole entry)
Procedure, shortened: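 Enzyme source: crude brain mitochondrial fraction from male Sprague-Dawley rats (200-250 g), decapitated. Brains were washed in ice-cold isotonic Na2HPO4/KH2PO4 buffer (pH 7.40) with sucrose, fractionated by differential centrifugation, and stored at -40 °C in isotonic phosphate buffer (pH 7.4) with KCl. Kynuramine oxidation to 4-hydroxyquinoline was monitored spectrophotometrically. Values are the mean of two or three independent experiments.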

| Structure (SMILES) | inhibition at 5 min, 10 µM [1] | IC50 [2] | IC50 [3] |
| --- | --- | --- | --- |
| CCCOc1cc(=O)oc2cc(OCc3ccccc3)ccc12 | 0% | 575 nM | – |
| O=Cc1cc(=O)oc2cc(OCc3cccc(Cl)c3)ccc12 | 14% | 52.5 nM | – |
| O=c1cc(O)c2ccc(OCc3cccc(Cl)c3)cc2o1 | 6% | 479 nM | – |
| O=c1cc(O)c2ccc(OCc3cccc(F)c3)cc2o1 | 0% | 2090 nM | – |
| CNCc1cc(=O)oc2cc(OCc3cccc(Br)c3)ccc12 | 40% | 11 nM | – |
| O=c1cc(C(F)(F)F)c2ccc(OCc3cccc(Cl)c3)cc2o1 | 16% | 871 nM | – |
| CCNc1cc(=O)oc2cc(OCc3cccc(Cl)c3)ccc12 | – | 28.2 nM | 9330 nM |
| O=c1cc(CN2CCOCC2)c2ccc(OCc3cccc(Cl)c3)cc2o1 | 11% | 2290 nM | – |
| CCOC(=O)c1cc(=O)oc2cc(OCc3cccc(Cl)c3)ccc12 | 4.4% | 417 nM | – |
| O=c1cc(O)c2ccc(OCc3ccccc3)cc2o1 | 2% | 9120 nM | – |
| COc1cc(=O)oc2cc(OCc3ccccc3)ccc12 | 22% | 100 nM | – |
| NC(=O)COc1cc(=O)oc2cc(OCc3cccc(Br)c3)ccc12 | – | 8.91 nM | 8910 nM |
| O=C(COc1cc(=O)oc2cc(OCc3cccc(Cl)c3)ccc12)N1CCOCC1 | 3.2% | 12900 nM | – |
| O=C(O)COc1cc(=O)oc2cc(OCc3cccc(Cl)c3)ccc12 | 0% | – | – |
| CNC(=O)COc1cc(=O)oc2cc(OCc3cccc(Cl)c3)ccc12 | 11% | 33.9 nM | – |
| N#CCOc1cc(=O)oc2cc(OCc3cccc(Cl)c3)ccc12 | 17% | 45.7 nM | – |
| O=c1cc(CO)c2ccc(OCc3cccc(Cl)c3)cc2o1 | – | 5.25 nM | 10200 nM |
| CC(O)c1cc(=O)oc2cc(OCc3cccc(Cl)c3)ccc12 (centres undefined) | 22% | 77.6 nM | – |
| CCOc1cc(=O)oc2cc(OCc3cccc(Br)c3)ccc12 | 2.5% | 126 nM | – |

| Structure (SMILES) | inhibition at 5 min, 10 µM [1] | IC50 [2] | IC50 [3] |
| --- | --- | --- | --- |
| CCc1cc(=O)oc2cc(OCc3cccc(Cl)c3)ccc12 | 48% | 28.8 nM | – |
| O=C(O)c1cc(=O)oc2cc(OCc3cccc(Cl)c3)ccc12 | 0% | – | – |
| O=c1cc(CCl)c2ccc(OCc3cccc(Cl)c3)cc2o1 | 21% | 43.7 nM | – |
| CCOC(=O)COc1cc(=O)oc2cc(OCc3cccc(Cl)c3)ccc12 | 0% | 1820 nM | – |
| COCOc1cc(=O)oc2cc(OCc3cccc(Cl)c3)ccc12 | 23% | 100 nM | – |
| CCCCNCc1cc(=O)oc2cc(OCc3cccc(Cl)c3)ccc12 | 1.1% | 447 nM | – |
| Nc1cc(=O)oc2cc(OCc3cccc(Cl)c3)ccc12 | – | 47.9 nM | 4170 nM |
| CC(=O)COc1cc(=O)oc2cc(OCc3cccc(Cl)c3)ccc12 | 22% | 26.9 nM | – |
| COc1cc(=O)oc2cc(OCc3cccc(Br)c3)ccc12 | 27% | 5.75 nM | – |
| NC(=O)c1cc(=O)oc2cc(OCc3cccc(Cl)c3)ccc12 | 14% | 234 nM | – |
| CCOc1cc(=O)oc2cc(OCc3cccc(Cl)c3)ccc12 | 2% | 115 nM | – |
| CC(=O)Nc1cc(=O)oc2cc(OCc3cccc(Cl)c3)ccc12 | – | 38.9 nM | 282 nM |
| CSCOc1cc(=O)oc2cc(OCc3cccc(Cl)c3)ccc12 | 8.6% | 316 nM | – |
| CCCNCc1cc(=O)oc2cc(OCc3cccc(Cl)c3)ccc12 | 3.2% | 204 nM | – |
| O=c1cc(CN2CCCC2)c2ccc(OCc3cccc(Cl)c3)cc2o1 | 16% | 1700 nM | – |
| COc1cc(=O)oc2cc(OCc3cccc(Cl)c3)ccc12 | – | 7.76 nM | 11700 nM |
| O=c1cc(CO)c2ccc(OCc3cccc(Br)c3)cc2o1 | 49% | 14.1 nM | – |
| CCCOc1cc(=O)oc2cc(OCc3cccc(Br)c3)ccc12 | 0% | 74.1 nM | – |
| CN(C)C(=O)Cc1cc(=O)oc2cc(OCc3cccc(Cl)c3)ccc12 | 0% | – | – |

| Structure (SMILES) | inhibition at 5 min, 10 µM [1] | IC50 [2] | IC50 [3] |
| --- | --- | --- | --- |
| CC(C)Nc1cc(=O)oc2cc(OCc3cccc(Cl)c3)ccc12 | 0% | 7760 nM | – |
| O=c1cc(Oc2ccccc2)c2ccc(OCc3cccc(Cl)c3)cc2o1 | 0% | 4070 nM | – |
| CCOc1cc(=O)oc2cc(OCc3cccc(F)c3)ccc12 | 25% | 263 nM | – |
| O=c1cc(/C=N/O)c2ccc(OCc3cccc(Cl)c3)cc2o1 | 48% | 219 nM | – |
| O=c1cc(O)c2ccc(OCc3cccc(Br)c3)cc2o1 | 0% | 490 nM | – |
| COc1cc(=O)oc2cc(OCc3cccc(F)c3)ccc12 | 49% | 36.3 nM | – |
| CCCOc1cc(=O)oc2cc(OCc3cccc(F)c3)ccc12 | 12% | 407 nM | – |
| CCOC(=O)Nc1cc(=O)oc2cc(OCc3cccc(Cl)c3)ccc12 | 21% | 589 nM | – |
| CC(C)Oc1cc(=O)oc2cc(OCc3cccc(Cl)c3)ccc12 | 3% | 24500 nM | – |
| N#Cc1cc(=O)oc2cc(OCc3cccc(Cl)c3)ccc12 | 23% | 102 nM | – |
| CN(C)C(=O)COc1cc(=O)oc2cc(OCc3cccc(Cl)c3)ccc12 | 10% | 501 nM | – |
| CCCOc1cc(=O)oc2cc(OCc3cccc(Cl)c3)ccc12 | 5.3% | 61.7 nM | – |
| CCOc1cc(=O)oc2cc(OCc3ccccc3)ccc12 | 0% | 759 nM | – |
| O=C(COc1cc(=O)oc2cc(OCc3cccc(Cl)c3)ccc12)N1CCCCC1 | 9% | 38900 nM | – |
| CN(C)Cc1cc(=O)oc2cc(OCc3cccc(Cl)c3)ccc12 | 5.7% | – | – |
| O=c1cc(Nc2ccccc2)c2ccc(OCc3cccc(Cl)c3)cc2o1 | 0% | 9770 nM | – |
| O=c1cc(CCl)c2ccc(OCc3cccc(Br)c3)cc2o1 | 28% | 209 nM | – |
| CCNC(=O)Nc1cc(=O)oc2cc(OCc3cccc(Cl)c3)ccc12 | 0% | – | – |
| CC(=O)c1cc(=O)oc2cc(OCc3cccc(Cl)c3)ccc12 | 0% | 39.8 nM | – |
